Data from ChEMBL document CHEMBL1156810, “Synthesis and structure-activity relationships of azamacrocyclic C-X-C chemokine receptor 4 antagonists: analogues containing a single azamacrocyclic ring are potent inhibitors of T-cell tropic (X4) HIV-1 replication” (J Med Chem, 2010).

system: Human immunodeficiency virus 1; assay: Antiviral activity against HIV1 3B infected in human MT4 cells assessed as inhibition of virus replication after 5 days by MTT assay; conditions: Human immunodeficiency virus 1, 3B, MT4, 120 h

SMILES	EC50 [nM]
c1ccc(CNCc2ccc(CN3CCCNCCNCCCNCC3)cc2)nc1	9
c1ccc(CNCc2ccc(CN3CCCNCCNCCCNCC3)cc2)cc1	491
CN(Cc1ccc(CN2CCCNCCNCCCNCC2)cc1)Cc1ccccn1	416
c1ccc(CNCc2ccc(CC3CCNCCc4cccc(n4)CCNCC3)cc2)nc1	217
c1ccc(CCNCc2ccc(CN3CCCNCCNCCCNCC3)cc2)nc1	49100
Nc1ccc(CNCc2ccc(CN3CCCNCCNCCCNCC3)cc2)cc1	717
c1ccc(CNCc2ccc(CN3CCNCCc4cccc(n4)CCNCC3)cc2)nc1	1
c1ccc(CNCc2ccc(CN3CCNCCCCCCCNCC3)cc2)nc1	43
Nc1ccccc1CNCc1ccc(CN2CCCNCCNCCCNCC2)cc1	1820
c1ccc(CNCc2ccc(CN3CCNCCNCCc4cccc(c4)CC3)cc2)nc1	14100
c1cc(CNCc2ccc(CN3CCCNCCNCCCNCC3)cc2)ccn1	9980
c1ccc(CNCc2ccc(CC3CCNCCCCCCCNCC3)cc2)nc1	2180
Cc1cnc(CNCc2ccc(CN3CCCNCCNCCCNCC3)cc2)cn1	1900
c1ccc(CNCc2ccc(CN3CCNCCCSCCCNCC3)cc2)nc1	13
[O-][S+]1CCCNCCN(Cc2ccc(CNCc3ccccn3)cc2)CCNCCC1	485
FC1CCCNCCN(Cc2ccc(CNCc3ccccn3)cc2)CCNCCC1	1240
c1ccc(CNCc2ccc(CN3CCNCCNCCc4cccc(n4)CC3)cc2)nc1	63
c1ccc(CNCc2ccc(CN3CCNCCc4cccc(c4)CCNCC3)cc2)nc1	40
c1ccc(CNCc2ccc(CN3CCNCCc4cncc(c4)CCNCC3)cc2)nc1	104
c1ccc(CNCc2ccc(CC3CCNCCCOCCCNCC3)cc2)nc1	426
O=C1CN(Cc2ccc(CNCc3ccccn3)cc2)CCc2cccc(n2)CCCCCN1	126000
c1ccc(CNCc2ccc(CN3CCCCCCCNCCNCC3)cc2)nc1	11100
FC1(F)CCCNCCN(Cc2ccc(CNCc3ccccn3)cc2)CCNCCC1	920
c1cncc(CNCc2ccc(CN3CCCNCCNCCCNCC3)cc2)c1	8470
O=S1(=O)CCCNCCN(Cc2ccc(CNCc3ccccn3)cc2)CCNCCC1	11900
c1ccc(CNCc2ccc(CN3CCNCCCCCc4cccc(n4)CC3)cc2)nc1	1240
c1ccc(CNCc2ccc(CN3CCNCCCOCCCNCC3)cc2)nc1	4
c1cc(CN2CCCNCCNCCCNCC2)ccc1CN1CCCNCCNCCCNCC1 [PLERIXAFOR]	4

system: Human immunodeficiency virus 1; assay: Antiviral activity against HIV1 3B infected in human MT4 cells assessed as inhibition of virus replication after 4 days by MTT assay; assay type: functional, organism-based; conditions: Human immunodeficiency virus 1, 3B, MT4, 96 h

SMILES	EC50 [nM]
c1ccc(CNCc2ccc(CN3CCNCCCCCCc4cccc(n4)C3)cc2)nc1	4560

system: not listed separately; assay: Therapeutic index, ratio of CC50 for human MT4 cells to EC50 for HIV1 3B; assay type: cell-based; conditions: not given
Summary of the method: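 Selectivity index calculated as CC50 divided by EC50. Both come from parallel 5-day MTT viability assays in MT-4 cells, mock-infected or infected with HIV-1 IIIB at MOI 0.01.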

SMILES	selectivity ratio
c1ccc(CNCc2ccc(CN3CCCNCCNCCCNCC3)cc2)nc1	> 12000
